This is an account of results in ChEMBL document CHEMBL1149639, “Anti-tumor agents 255: novel glycyrrhetinic acid-dehydrozingerone conjugates as cytotoxic agents” (2007).

The source made the active and inactive calls. The calls are words filed in the database; no cut-off is given here.

The first test relates to 1A9. Nature of the test: Cytotoxicity against human 1A9 cells. It counts as functional. To be noted: read-out: ED50 (the source's name). The procedure, abridged: (§1)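 Sulforhodamine B assay after Rubinstein et al. Cells grown at 37 °C, humidified 5% CO2, in RPMI-1640 with 10% (v/v) FBS and 100 μg/mL kanamycin. Seeding density set per line to give final A562 of 1-2.5. Stocks in DMSO, final DMSO <1% (v/v). Two-day drug exposure, absorbance at 562 nm. ED50 (50% absorbance reduction vs untreated) interpolated from dose-response. Tests in duplicate.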
Turning to `COc1cccc(/C=C/C(C)=O)c1OC(=O)[C@@]1(C)CC[C@]2(C)CC[C@]3(C)C(=CC(=O)[C@@H]4[C@@]5(C)CC[C@H](O)C(C)(C)[C@@H]5CC[C@]43C)[C@@H]2C1`, the EC50 amounted to 0.8 µM.

The test system of a further test is HCT-8. Put plainly: Cytotoxicity against human HCT8 cells. To be noted: read-out: ED50 (the source's name). It counts as functional. A digest of the protocol: as §1
Take `COc1cccc(/C=C/C(C)=O)c1OC(=O)[C@@]1(C)CC[C@]2(C)CC[C@]3(C)C(=CC(=O)[C@@H]4[C@@]5(C)CC[C@H](O)C(C)(C)[C@@H]5CC[C@]43C)[C@@H]2C1`: the EC50 came to 1.9 µM.

Another test deals with DU-145. Nature of the test: Cytotoxicity against human DU145 cells. It counts as functional. As to conditions: read-out: ED50 (the source's name). A digest of the protocol:
as §1
For `COc1cccc(/C=C/C(C)=O)c1OC(=O)[C@@]1(C)CC[C@]2(C)CC[C@]3(C)C(=CC(=O)[C@@H]4[C@@]5(C)CC[C@H](O)C(C)(C)[C@@H]5CC[C@]43C)[C@@H]2C1`, the EC50 was found to be 3.6 µM.

The next test concerns KB. Put plainly: Cytotoxicity against human KB cells. The class given is functional. To be noted: read-out: ED50 (the source's name). A digest of the protocol:
as §1
As for `COc1cccc(/C=C/C(C)=O)c1OC(=O)[C@@]1(C)CC[C@]2(C)CC[C@]3(C)C(=CC(=O)[C@@H]4[C@@]5(C)CC[C@H](O)C(C)(C)[C@@H]5CC[C@]43C)[C@@H]2C1`, the EC50 was determined as 0.8 µM.

The next test concerns A549. Put plainly: Cytotoxicity against human A549 cells. To be noted: read-out: ED50 (the source's name). It counts as functional. The procedure, abridged:
as §1
`COc1cccc(/C=C/C(C)=O)c1OC(=O)[C@@]1(C)CC[C@]2(C)CC[C@]3(C)C(=CC(=O)[C@@H]4[C@@]5(C)CC[C@H](O)C(C)(C)[C@@H]5CC[C@]43C)[C@@H]2C1`: the EC50 turned out to be 2.2 µM.

System in another test: not listed separately
Put plainly: (§2) Cytotoxicity against human KB-VIN cells by sulforhodamine B assay. It counts as functional. As to conditions: KBVIN, read-out: ED50 (the source's name). A digest of the protocol:
as §1
`C[C@H]1[C@H](C)CC[C@]2(C(=O)O)CC[C@]3(C)C(=CC[C@@H]4[C@@]5(C)CC[C@H](O)C(C)(C)[C@@H]5CC[C@]43C)[C@H]12` [URSOLIC ACID]: the EC50 came out at 8.1 µM.

In a further test the test system is KB-VIN. Described as §2. It counts as functional.
Details: not given
A digest of the protocol: as §1
For `COc1cc(/C=C/C(C)=O)ccc1OC(=O)[C@]12CC[C@@H](C)[C@H](C)[C@H]1C1=CC[C@@H]3[C@@]4(C)CC[C@H](O)C(C)(C)[C@@H]4CC[C@@]3(C)[C@]1(C)CC2`, the result was inactive.
On the same count and under the same terms, as for `COc1cc(/C=C/C(C)=O)ccc1OC(=O)[C@]12CCC(C)(C)C[C@H]1C1=CC[C@@H]3[C@@]4(C)CC[C@H](O)C(C)(C)[C@@H]4CC[C@@]3(C)[C@]1(C)CC2`, the entry is “inactive”; as for `CC1(C)CC[C@]2(C(=O)O)CC[C@]3(C)C(=CC[C@@H]4[C@@]5(C)CC[C@H](O)C(C)(C)[C@@H]5CC[C@]43C)[C@@H]2C1`, “inactive”.

The subject of another test is LNCaP. Nature of the test: Cytotoxicity against human LN-Cap cells. To be noted: read-out: ED50 (the source's name). The class given is functional. The procedure, abridged:
as §1
For the compound `COc1cccc(/C=C/C(C)=O)c1OC(=O)[C@@]1(C)CC[C@]2(C)CC[C@]3(C)C(=CC(=O)[C@@H]4[C@@]5(C)CC[C@H](O)C(C)(C)[C@@H]5CC[C@]43C)[C@@H]2C1`, the EC50 came to 2.8 µM.

System in a further test: not listed separately
Put plainly: Cytotoxicity against human KB-VIN cells. The class given is functional. To be noted: KBVIN, read-out: ED50 (the source's name). A digest of the protocol:
as §1
On to `COc1cccc(/C=C/C(C)=O)c1OC(=O)[C@@]1(C)CC[C@]2(C)CC[C@]3(C)C(=CC(=O)[C@@H]4[C@@]5(C)CC[C@H](O)C(C)(C)[C@@H]5CC[C@]43C)[C@@H]2C1`, for which the EC50 amounted to 2.8 µM.

The test system of the next test is KB. Nature of the test: Cytotoxicity against human KB cells by sulforhodamine B assay. It counts as functional.
Details: not given
A digest of the protocol:
as §1
(The SRB assay estimates cell density from bound dye.)
Regarding `COc1cc(/C=C/C(C)=O)ccc1OC(=O)[C@]12CCC(C)(C)C[C@H]1C1=CC[C@@H]3[C@@]4(C)CC[C@H](O)C(C)(C)[C@@H]4CC[C@@]3(C)[C@]1(C)CC2`, the outcome was inactive.
With `CC1(C)CC[C@]2(C(=O)O)CC[C@]3(C)C(=CC[C@@H]4[C@@]5(C)CC[C@H](O)C(C)(C)[C@@H]5CC[C@]43C)[C@@H]2C1`, the result was inactive.

Still in this test, the particulars now being: read-out: ED50 (the source's name).
For `COc1cc(/C=C/C(C)=O)ccc1OC(=O)[C@]12CC[C@@H](C)[C@H](C)[C@H]1C1=CC[C@@H]3[C@@]4(C)CC[C@H](O)C(C)(C)[C@@H]4CC[C@@]3(C)[C@]1(C)CC2`, the EC50 worked out at 10.5 µM.
The same measure, in the same setting: as for `C[C@H]1[C@H](C)CC[C@]2(C(=O)O)CC[C@]3(C)C(=CC[C@@H]4[C@@]5(C)CC[C@H](O)C(C)(C)[C@@H]5CC[C@]43C)[C@H]12` [URSOLIC ACID], the figure is 8.3 µM.

The next test relates to ZR-75-1. Put plainly: Cytotoxicity against human ZR751 cells. It counts as functional. To be noted: read-out: ED50 (the source's name). A digest of the protocol:
as §1
For the compound `COc1cccc(/C=C/C(C)=O)c1OC(=O)[C@@]1(C)CC[C@]2(C)CC[C@]3(C)C(=CC(=O)[C@@H]4[C@@]5(C)CC[C@H](O)C(C)(C)[C@@H]5CC[C@]43C)[C@@H]2C1`, the EC50 was found to be 3 µM.

The test system of a further test is PC-3. Put plainly: Cytotoxicity against human PC3 cells. The class given is functional. To be noted: read-out: ED50 (the source's name). A digest of the protocol:
as §1
On to `COc1cccc(/C=C/C(C)=O)c1OC(=O)[C@@]1(C)CC[C@]2(C)CC[C@]3(C)C(=CC(=O)[C@@H]4[C@@]5(C)CC[C@H](O)C(C)(C)[C@@H]5CC[C@]43C)[C@@H]2C1`, for which the EC50 was 1.1 µM.
